Assay outcomes: PubChem, several laboratories
Only some compounds are listed: those with a hit (about 3.7% of all), similar ones and a draw of the others.
procasp7 counter – counter-screen for procaspase-3 activators: activators of human procaspase-7; recombinant procaspase-7, Ac-DEVD-pNA absorbance 405 nm; D23A/D198A/D206A triple mutant, cannot self-cleave; scale: DMSO 0, 5 µM enzyme 100; P55210; activation, % at 8.5 µM; 330,000 tested, 0.093% active;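 active means percent activation above the screen-wide mean plus 3 SD, cut at about 25% in these data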
Target sequence (P55210 whole entry D23A/D198A/D206A): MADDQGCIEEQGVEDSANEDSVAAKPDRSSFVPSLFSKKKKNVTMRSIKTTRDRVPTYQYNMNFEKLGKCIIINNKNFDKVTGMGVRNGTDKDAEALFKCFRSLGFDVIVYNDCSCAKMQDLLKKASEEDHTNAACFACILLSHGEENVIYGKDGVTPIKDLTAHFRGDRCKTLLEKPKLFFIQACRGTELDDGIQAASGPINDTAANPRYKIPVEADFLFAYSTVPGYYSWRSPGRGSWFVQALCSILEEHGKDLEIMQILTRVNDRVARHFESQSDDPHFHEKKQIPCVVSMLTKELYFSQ
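System: Procaspase-7 triple mutant (PC-7 D3A); measure: % activation from two-timepoint absorbance difference, scaled to controls; times: 1 h compound preincubation, 2 h substrate cleavage, 25 °C; also added: Ac-DEVD-pNA substrate, 400 µM as added; measured by: Epi-absorbance of released pNA at 405 nm, two timepoints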
MPTP inh – blocks calcium-induced mitochondrial swelling; AID 602449; inhibition, % at 10 µM; isolated mouse mitochondria, Ca2+ swelling absorbance, 30 min; 360,000 tested, 1.4% active;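 active means inhibition of 50% or more, scaled per plate between neutral and stimulator controls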
proCasp3 act – procaspase-3 (human) activation | activation, % at 8.5 µM | 330,000 tested, 0.11% active | recombinant procaspase-3 D3A, Ac-DEVD-pNA absorbance 405 nm | P42574;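 active means activation above the mean of all tested compounds plus 3 SD, cut at about 21% in these data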
Target sequence (P42574 whole entry D9A/D28A/D175A): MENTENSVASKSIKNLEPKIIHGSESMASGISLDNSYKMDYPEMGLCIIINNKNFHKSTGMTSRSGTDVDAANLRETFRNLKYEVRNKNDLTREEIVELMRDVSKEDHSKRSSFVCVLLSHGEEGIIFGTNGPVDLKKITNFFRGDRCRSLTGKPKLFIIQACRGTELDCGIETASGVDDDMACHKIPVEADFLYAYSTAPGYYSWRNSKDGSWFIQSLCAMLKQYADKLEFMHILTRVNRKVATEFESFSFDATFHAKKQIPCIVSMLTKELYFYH
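Assay system: Autoprocessing-dead procaspase-3 D3A mutant enzyme; also added: Ac-DEVD-pNA; doses: one concentration, 8.5 µM nominal, 0.8% DMSO; times: 1 h compound preincubation, 2 h substrate hydrolysis at 25 °C; technique: 405 nm absorbance of p-nitroaniline, reads at 0 and 120 min; measure: % activation between DMSO and enzyme-spiked controls; repeats: single replicate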
aDG glyco act – alpha-DG glycosylation activation | Pro5-aDG cells, alpha-DG glycosylation AlphaScreen (IIH6); 0% Pro5, 100% B10-LARGE cell signal | activation, % at 10 µM | 360,000 tested, 0.22% active;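 active means activation of at least 8% versus controls, or a plate z-score of at least 8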;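 further: Pro5 are CHO cells carrying HIG-tagged alpha-DG that lacks glycosylation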
NR3A LBD binder – NR3A (human) ligand-binding domain modulation; Tm shift relative to glycine control, % at 25 µM; 340,000 tested, 2.5% active; AID 1259313; NR3A LBD differential scanning fluorimetry, Tm shift; 0% = protein alone, 100% = glycine-bound protein;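 active means melting temperature shift of at least 10% of the positive control shift, at one fixed dose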
MPTP counter – membrane potential counter-screen of mitochondrial pore inhibitors. shares compounds with MPTP inh. isolated mitochondria, Rhodamine 123 fluorescence. inhibition, % at 10 µM. 5,000 tested, 78% active. AID 624504; in the data active means inhibition above about 22%
MPTP swell DR – MPTP inhibition, dose response swelling confirmation; 780 tested, 58% active; IC50, µM; AID 651561; isolated mitochondria swelling, absorbance; shares compounds with MPTP inh; in the data active means IC50 below about 20 µM
MPTP counter DR – MPTP inhibitor counter-screen activity, dose response | shares compounds with MPTP inh | isolated mitochondria counterscreen, fluorescence read-out | IC50, µM | 780 tested, 49% active | AID 651564; in the data active means IC50 below about 80 µM
Each line names hits and unclear results; the compound was inactive in the other large screens (follow-up assays come after a bar, where shown).

Cc1cccc(C)c1NC(=O)c1ccc([N+](=O)[O-])s1	none
Fc1ccc2[nH]c3c(N4CCc5ccccc5C4)ncnc3c2c1	MPTP inh 88.8, NR3A LBD binder 23.2 | MPTP counter 82.9
CCCCCCCCCCCC(=O)c1c(O)cccc1O	MPTP inh 66 | MPTP counter 56
COc1ccc(N(CC(=O)Nc2cccnc2)S(=O)(=O)c2ccc(C)cc2)cc1Cl	none
NC(CSC(c1ccccc1)(c1ccccc1)c1ccc2c(c1)OCO2)C(=O)O (configuration not stated)	none (no result: procasp7 counter, proCasp3 act, NR3A LBD binder)
CCC(=O)N1CCc2cc(S(=O)(=O)NCCC(=O)N3CC=C(c4ccccc4)CC3)ccc21	none (no result: NR3A LBD binder)
COc1ccccc1NS(=O)(=O)c1ccc(NN=C2CCCC2)c([N+](=O)[O-])c1	MPTP inh 60 | MPTP counter 47
COc1ccc(C(=O)Nc2sc3c(c2C(=O)O)CC(C)(C)OC3)cc1	none
N#C/C(=C(/O)c1ccc(-c2cccc([N+](=O)[O-])c2)o1)c1nc2ccccc2s1	MPTP inh 98 (no result: procasp7 counter, proCasp3 act) | MPTP counter 69
OC[C@H]1O[C@H](OC[C@H]2O[C@H](OC[C@H]3O[C@H](O[C@]4(CO)O[C@H](CO)[C@@H](O)[C@@H]4O)[C@H](O)[C@@H](O)[C@@H]3O)[C@H](O)[C@@H](O)[C@H]2O)[C@H](O)[C@@H](O)[C@H]1O	none
COc1ccc2cc(C3(C)NC(=O)N(CC(=O)N4CCCCC4)C3=O)ccc2c1 (configuration not stated)	none
CCN(C1CCCCC1)S(=O)(=O)c1ccc(S(=O)(=O)NCc2ccncc2)cc1	MPTP inh 98 | MPTP counter 93
CN(C)CCOC(C1CCCCC1)C1CCCCC1	MPTP inh 74 | MPTP counter inactive | MPTP swell DR 15 | MPTP counter DR inactive
Cc1cc(OCC(=O)Nc2ccc(CN3CCCCC3)cc2)ccc1Cl	MPTP inh 62.7 | MPTP counter inactive | MPTP swell DR 10.6 | MPTP counter DR 26.4
CCCCNC(=O)C1(C)CCCCN1C(=O)c1ccc2ccccc2n1 (configuration not stated)	none (no result: procasp7 counter, proCasp3 act, NR3A LBD binder)
O=C(Nc1cccc(S(=O)(=O)Nc2ccc(Cl)cc2)c1)c1ccc(Cl)nc1	MPTP inh 92, NR3A LBD binder 21 | MPTP counter 80
CN1CCCC2(CCCN(Cc3nc(Cc4cccc(C(F)(F)F)c4)no3)C2)C1 (configuration not stated)	none
COc1ccc(/C=C/c2nc(-c3ccccc3O)n[nH]2)cc1	MPTP inh 55.9, NR3A LBD binder 39.8 | MPTP counter 45.7
Cc1[nH]n(-c2ccccc2)c(=O)c1/C=C1\C=NN=C1c1ccccc1	none
S=C(Nc1ccc(Oc2ccccc2)cc1)Nc1cccnc1	MPTP inh 71 | MPTP counter 86
O=C(Nc1ccccc1Br)C1CCC(=O)N1Cc1ccccc1Cl (configuration not stated)	MPTP inh 66 | MPTP counter 78
O=C(OCC(=O)N1CCc2ccccc2C1)c1cc(=O)[nH]c2ccccc12	none
Cc1ccc(S(=O)(=O)N(CC(=O)N2CCCCCC2)c2ccccc2)cc1	none
C=CCNCCOCCOc1ccc(Cl)cc1C(C)(C)C	MPTP inh 92 | MPTP counter inactive | MPTP swell DR 11 | MPTP counter DR inactive
COc1ccc(C=NNc2ccc([N+](=O)[O-])cc2S(=O)(=O)Nc2ccccc2C(=O)O)cc1OC	MPTP inh 60, NR3A LBD binder 31 | MPTP counter 37
Cc1c(C(=O)N/N=C/c2ccc(Cl)cc2)[nH]c2ccc(Cl)cc12	MPTP inh 96.0, NR3A LBD binder 25.8 | MPTP counter 66.8
Cc1cc(/C(N)=N/OC(=O)Nc2ccc(Cl)cc2)no1	MPTP inh 57 | MPTP counter 82
O=C(NC(Cc1ccccc1)c1nc2ccccc2[nH]1)c1ccc(Cl)c([N+](=O)[O-])c1 (configuration not stated)	MPTP inh 93 | MPTP counter 91
O=C1CNC(=O)c2cc(Cl)ccc2N1	none (no result: procasp7 counter, proCasp3 act, NR3A LBD binder)
Nc1ccc(-c2nc3ccccc3[nH]2)cc1	none
CC(C)CC(=O)NC(Nc1ccc([N+](=O)[O-])cc1)C(Cl)(Cl)Cl (configuration not stated)	MPTP inh 90 | MPTP counter 96
O=C1CCc2cc(S(=O)(=O)N3CCCC3C(=O)NC3CCCCCCC3)ccc2N1 (configuration not stated)	none
CCCCNC(=O)c1nc(C2CCN(S(=O)(=O)c3ccc(OC(F)(F)F)cc3)CC2)oc1-c1ccccc1	none (no result: procasp7 counter, proCasp3 act, NR3A LBD binder)
COc1ccc(OC)c(N/C(C)=C/C(=O)c2ccc(Br)cc2)c1	none
O=C(Nc1ccccc1)c1ccc(Cn2cc(C(F)(F)F)ccc2=O)cc1	none
CCCCc1ccc(NC(=S)NCc2cccc(OC)c2)cc1	MPTP inh 70, NR3A LBD binder 11 | MPTP counter 91
O=C(COC(=O)c1cc(S(=O)(=O)Nc2ccccc2Cl)ccc1O)Nc1ccc(F)c(F)c1F	MPTP inh 68 | MPTP counter 85
O=C(Nc1ccccc1)Nc1ccc(Br)c(Cl)c1	MPTP inh 78.8, NR3A LBD binder 29.7 | MPTP counter 85.2
CCCN1CCN(C(=O)Nc2cccc(C(F)(F)F)c2)CC1	MPTP inh 72.3 | MPTP counter 91.5
CC1(C)C2CC=C(/C=N/NC(=O)c3ccccc3O)C1C2 (configuration not stated)	MPTP inh 50 | MPTP counter 71
Cc1ccc(NC(=O)Nc2ccc(F)c(Cl)c2)cc1	MPTP inh 96, NR3A LBD binder 32 | MPTP counter 88
CC(C)(C)CC(C)(C)SSc1n[nH]c(=S)s1	MPTP inh 51 (no result: procasp7 counter, proCasp3 act) | MPTP counter 37
Cc1ccc(C2C3=C(CC(C)(C)CC3=O)OC3=C2C(=O)CC(C)(C)C3)cc1	none
O=[N+]([O-])c1cccc(-c2nc3ccc([N+](=O)[O-])cc3[nH]2)c1	MPTP inh 93 | MPTP counter 83
O=C(Nc1ccc(Cl)c(C(F)(F)F)c1)c1ccncc1	none
COc1ccccc1OCCOCCOc1c(C)cc(C)cc1Br	none
COC(=O)c1ccc(C)c(NC(=O)c2ccc(CN3CCc4ccccc4C3)cc2)c1	none
O=C(NNC(=O)c1ccncc1)Nc1ccc(N=Nc2ccccc2)cc1	MPTP inh 68, NR3A LBD binder 21 (no result: procasp7 counter, proCasp3 act) | MPTP counter 30
